Measured values taken from paper PMC5836871 (Journal of Clinical Pharmacology, 2017).
“And” between values parts separate entries of the source, which are not always exact repeats. Equal values may be shown once. Read-outs that look alike come from different tables or passages of the source. Marks after values point to notes of the source that are not given here.

Experiments:
[1] = assay type: in vivo, human; details: for AUC0–∞ of metabolite, gMean (gCV%) / Cmax of metabolite, gMean (gCV%) / t1/2, gMean (gCV%) / fe0–72 (fraction excreted unchanged in urine), gMean (gCV%): single oral nintedanib 100 mg
In short: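 Single oral 100 mg dose of test compound as soft-gelatin capsule, fed. Adults 18–79 y, BMI 18.5–34 kg/m2: Child-Pugh A (score 5–6) or B (7–9) hepatic impairment, plus matched healthy controls. Plasma sampled to day 8 for parent and metabolites. AUC0–∞, Cmax and AUC0–tz compared by log-scale ANOVA (hepatic status fixed, matched pair random); other parameters descriptive.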

[2] = assay type: in vitro ADME, human; details: for Protein-bound fraction, mean ± SD: plasma spiked with 100 ng/mL 14C-labeled compound
In short: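 Predose plasma from Child-Pugh A, Child-Pugh B and matched healthy subjects was spiked ex vivo with 100 ng/mL [14C]-labelled test compound or its [14C]-labelled metabolite. Binding was measured in vitro by equilibrium dialysis, with radioactivity quantified by liquid scintillation counting. The protein-bound fraction is reported as the group mean ± SD.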

[3] = ref BI, data on file, cited from earlier work
Safety and tolerability = assay type: in vivo, human
In short: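 Open-label, parallel-group, matched-group phase 1 study in adults aged 18–79 with BMI 18.5–34 kg/m2 (Child-Pugh A, Child-Pugh B, and healthy subjects matched by age, weight, race, smoking and sex). Each subject took one oral soft-gelatin capsule with 240 mL water, fed. AEs were recorded from dosing to the end of the 28-day follow-up and coded by MedDRA v17.1. Relatedness was judged by the investigator.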

P‐glycoprotein = details: cited from earlier work
[4] = cited from earlier work
[5] = Child-Pugh A subjects vs healthy subjects
[6] = Child-Pugh A, Child-Pugh B, healthy subjects
[7] = Child-Pugh B subjects vs healthy subjects
[8] = Child-Pugh A matched healthy subjects (n = 8)
[9] = Child-Pugh B matched healthy subjects (n = 8)
[10] = single 100 mg dose, Child-Pugh A (n = 8)
[11] = single 100 mg dose, Child-Pugh B (n = 8)
[12] = single 100 mg dose, Healthy (n = 17)
[13] = Child-Pugh A vs matched healthy subjects
[14] = Child-Pugh B vs matched healthy subjects

CN1CCN(CC(=O)N(C)c2ccc(N/C(=C3\C(=O)Nc4cc(C(=O)O[C@@H]5O[C@H](C(=O)O)[C@@H](O)[C@H](O)[C@H]5O)ccc43)c3ccccc3)cc2)CC1 [BIBF 1202 glucuronide]
AUC0–∞, fold higher than in healthy subjects [1, 5]: ~1.5 fold | Cmax, comparison across groups [1, 6]: comparable across groups | AUC0–∞, fold higher than in healthy subjects [1, 7]: ~3.5 fold | AUC0–∞ of metabolite, gMean (gCV%) ([1]; Child-Pugh A (n = 8)): 1040 (95.9) ng∙h/mL | Cmax of metabolite, gMean (gCV%) ([1]; Child-Pugh A (n = 8)): 15.1 (113) ng/mL | t1/2, gMean (gCV%) ([1]; Child-Pugh A (n = 8)): 41.1 (45.5) h | AUC0–∞ of metabolite, gMean (gCV%) [1, 8]: 657 (66.8) ng∙h/mL | Cmax of metabolite, gMean (gCV%) [1, 8]: 11.4 (62.0) ng/mL | t1/2, gMean (gCV%) [1, 8]: 31.9 (34.1) h | AUC0–∞ of metabolite, gMean (gCV%) ([1]; Child-Pugh B (n = 8)): 2650 (285) ng∙h/mL | Cmax of metabolite, gMean (gCV%) ([1]; Child-Pugh B (n = 8)): 19.6 (201) ng/mL | t1/2, gMean (gCV%) ([1]; Child-Pugh B (n = 8)): 57.4 (114) h | AUC0–∞ of metabolite, gMean (gCV%) [1, 9]: 761 (69.1) ng∙h/mL | Cmax of metabolite, gMean (gCV%) [1, 9]: 12.7 (76.2) ng/mL | t1/2, gMean (gCV%) [1, 9]: 28.3 (21.9) h

CN1CCN(CC(=O)N(C)c2ccc(N/C(=C3\C(=O)Nc4cc(C(=O)O)ccc43)c3ccccc3)cc2)CC1 [BIBF 1202]
Protein-bound fraction, mean ± SD ([2]; Child-Pugh A (n = 8)): 81.2 ± 3.6% | Protein-bound fraction, mean ± SD ([2]; Child-Pugh B (n = 8)): 82.4 ± 5.5% | Protein-bound fraction, mean ± SD ([2]; Healthy (n = 17)): 85.0 ± 3.0% | Exposure, fold higher than in healthy subjects [1, 5]: ~2 fold | AUC0–∞, fold higher than in healthy subjects [1, 7]: ~17 fold | Cmax, fold higher than in healthy subjects [1, 7]: 9 fold | AUC0–∞ of metabolite, gMean (gCV%) ([1]; Child-Pugh A (n = 8)): 216 (81.8) ng∙h/mL | Cmax of metabolite, gMean (gCV%) ([1]; Child-Pugh A (n = 8)): 17.4 (47.1) ng/mL | t1/2, gMean (gCV%) ([1]; Child-Pugh A (n = 8)): 39.1 (53.8) h | AUC0–∞ of metabolite, gMean (gCV%) [1, 8]: 86.8 (48.8) ng∙h/mL | Cmax of metabolite, gMean (gCV%) [1, 8]: 7.55 (56.2) ng/mL | t1/2, gMean (gCV%) [1, 8]: 24.7 (65.1) h | AUC0–∞ of metabolite, gMean (gCV%) ([1]; Child-Pugh B (n = 8)): 1190 (86.4) ng∙h/mL | Cmax of metabolite, gMean (gCV%) ([1]; Child-Pugh B (n = 8)): 60.7 (75.2) ng/mL | t1/2, gMean (gCV%) ([1]; Child-Pugh B (n = 8)): 46.9 (16.6) h | AUC0–∞ of metabolite, gMean (gCV%) [1, 9]: 70.4 (38.7) ng∙h/mL | Cmax of metabolite, gMean (gCV%) [1, 9]: 6.47 (57.5) ng/mL | t1/2, gMean (gCV%) [1, 9]: 23.6 (50.1) h

COC(=O)c1ccc2c(c1)NC(=O)/C2=C(\Nc1ccc(N(C)C(=O)CN2CCN(C)CC2)cc1)c1ccccc1 [Nintedanib]
Time to maximum plasma concentrations ([3]; Asian (n = 39) and European (n = 32) patients with impaired hepatic function and advanced HCC): 2 to 3 h | Exposure, fold higher in group II compared with group I ([3]; group II: ALT or AST >2 to ≤5 × ULN or Child-Pugh score 7, group I: ALT and AST ≤ 2 × ULN and Child-Pugh score 5–6): ~2 fold | Protein-bound fraction ([2]; across the groups): > 99% | Severe or serious AEs (Safety and tolerability; all groups, single 100 mg dose): No severe or serious AEs were reported | Tolerability (Safety and tolerability; all groups, single dose of 100 mg): well tolerated | Diarrhea (Safety and tolerability; [10]): 0 n (%) | Headache (Safety and tolerability; [10]): 0 n (%) | Nausea (Safety and tolerability; [10]): 0 n (%) | Pruritus (Safety and tolerability; [10]): 0 n (%) | Skin irritation (Safety and tolerability; [10]): 0 n (%) | Vomiting (Safety and tolerability; [10]): 0 n (%) | Diarrhea (Safety and tolerability; [11]): 1 (12.5) n (%) | Headache (Safety and tolerability; [11]): 0 n (%) | Nausea (Safety and tolerability; [11]): 1 (12.5) n (%) | Pruritus (Safety and tolerability; [11]): 1 (12.5) n (%) | Skin irritation (Safety and tolerability; [11]): 1 (12.5) n (%) | Subjects with any AE (Safety and tolerability; [11]): 3 n (%) and 3 (37.5) n (%) | Vomiting (Safety and tolerability; [11]): 0 n (%) | Diarrhea (Safety and tolerability; [12]): 0 n (%) | Headache (Safety and tolerability; [12]): 1 (5.9) n (%) | Nausea (Safety and tolerability; [12]): 2 (11.8) n (%) | Pruritus (Safety and tolerability; [12]): 0 n (%) | Skin irritation (Safety and tolerability; [12]): 0 n (%) | Subjects with any AE (Safety and tolerability; [12]): 3 n (%) and 3 (17.6) n (%) | Vomiting (Safety and tolerability; [12]): 1 (5.9) n (%) | Exposure, fold higher than in healthy subjects [1, 5]: ~2 fold | AUC0–tz, adjusted gMean ratio [1, 13]: 216.8% | AUC0–∞, adjusted gMean ratio [1, 13]: 215.4% | Cmax, adjusted gMean ratio [1, 13]: 221.8% | Renal clearance, comparison across groups [1, 6]: comparable across groups | Exposure, fold higher than in healthy subjects [1, 7]: ~8 fold | AUC0–tz, adjusted gMean ratio [1, 14]: 870.7% | AUC0–∞, adjusted gMean ratio [1, 14]: 867.1% | Cmax, adjusted gMean ratio [1, 14]: 761.0% | Time at which Cmax was reached, range ([1]; individual range across all groups): 1 to 8 h | Median time at which Cmax was reached ([1]; medians across Child-Pugh A, Child-Pugh B and healthy subjects): 3 to 4 h | fe0–72 (fraction excreted unchanged in urine), gMean (gCV%) ([1]; Child-Pugh A (n = 8)): 0.204 (96.2) % | fe0–72 (fraction excreted unchanged in urine), gMean (gCV%) [1, 8]: 0.102 (37.9) % | fe0–72 (fraction excreted unchanged in urine), gMean (gCV%) ([1]; Child-Pugh B (n = 7)): 0.543 (31.7)^b % | fe0–72 (fraction excreted unchanged in urine), gMean (gCV%) [1, 9]: 0.0945 (28.7) % | P-glycoprotein substrate (P‐glycoprotein): substrate of P‐glycoprotein | Time of absorption (delay by food) ([4]; after food intake): ~4 h | Terminal half-life [4]: 10 to 15 h | Time of absorption (delay by food) ([4]; fasted conditions): approximately 2 hours | Exposure increase when administered after food intake ([4]; fed vs fasted): approximately 20% | Total body clearance ([4]; healthy subjects): 1390 mL/min | Elimination through biliary/fecal excretion ([4]; in vivo): > 90% | Absolute bioavailability ([4]; nintedanib 100 mg in healthy volunteers): approximately 5% | Time to steady state ([4]; of dosing): ≤ 7 days | Time to maximum plasma concentration ([4]; oral administration): 2 to 4 h
